Experiments:
[1] = Multiple-dose pharmacokinetics of semaglutide; type: in vivo, human
Procedure, shortened: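 Test compound (1.34 mg/mL) was given s.c. once weekly at 0.25 mg for 4 weeks, 0.5 mg for 4 weeks, then 1.0 mg for 4 weeks. Steady-state trough concentrations were taken after 4, 8 and 12 weeks. After a further clinic 1.0 mg dose, steady-state parameters were derived from 0–168 h concentration-time curves.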

subjects with obesity = test: Safety and tolerability; type: in vivo, human
Procedure, shortened: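 Safety was followed through both 12-week periods of randomised crossover s.c. weekly dosing (0.25, 0.5, then 1.0 mg, 4 weeks each) versus matching placebo. Assessments were adverse events, hypoglycaemic events and blood pressure.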

[2] = 12 weeks, once-weekly s.c. escalated to 1.0 mg

## CC[C@H](C)[C@H](NC(=O)[C@H](Cc1ccccc1)NC(=O)[C@H](CCC(=O)O)NC(=O)[C@H](CCCCNC(=O)COCCOCCNC(=O)COCCOCCNC(=O)CC[C@H](NC(=O)CCCCCCCCCCCCCCCCC(=O)O)C(=O)O)NC(=O)[C@H](C)NC(=O)[C@H](C)NC(=O)[C@H](CCC(N)=O)NC(=O)CNC(=O)[C@H](CCC(=O)O)NC(=O)[C@H](CC(C)C)NC(=O)[C@H](Cc1ccc(O)cc1)NC(=O)[C@H](CO)NC(=O)[C@H](CO)NC(=O)[C@@H](NC(=O)[C@H](CC(=O)O)NC(=O)[C@H](CO)NC(=O)[C@@H](NC(=O)[C@H](Cc1ccccc1)NC(=O)[C@@H](NC(=O)CNC(=O)[C@H](CCC(=O)O)NC(=O)C(C)(C)NC(=O)[C@@H](N)Cc1cnc[nH]1)[C@@H](C)O)[C@@H](C)O)C(C)C)C(=O)N[C@@H](C)C(=O)N[C@@H](Cc1c[nH]c2ccccc12)C(=O)N[C@@H](CC(C)C)C(=O)N[C@H](C(=O)N[C@@H](CCCNC(=N)N)C(=O)NCC(=O)N[C@@H](CCCNC(=N)N)C(=O)NCC(=O)O)C(C)C [semaglutide]
[1]; 0.25 mg s.c. once-weekly, after 4 weeks of treatment
  Mean trough value (CV): 4.64 (32.5) nmol/L
[1]; 0.5 mg s.c. once-weekly, after 8 weeks of treatment
  Mean trough value (CV): 10.25 (23.3) nmol/L
[1]; 1.0 mg s.c. once-weekly, after 12 weeks of treatment
  Mean trough value (CV): 19.73 (21.9) nmol/L
Subjects with obesity; 12 weeks
  Severe or blood glucose-confirmed symptomatic hypoglycaemic events: No severe or blood glucose‐confirmed symptomatic hypoglycaemic events were reported
Subjects with obesity; [2]
  Serious AEs: no serious AEs were reported
  Severity of AEs: mild or moderate
Subjects with obesity; week 12, either treatment
  Observed mean changes from baseline in systolic and diastolic blood pressure: ≤ 2 mm Hg

Reference: publication PMC5573908 (Diabetes, Obesity & Metabolism, 2017)
